In the array DNA melting data of Ke et al. (doi:10.1101/2024.01.08.574731):

Experiments:
[1] = folding enthalpy; higher = less favourable; fluorescence melt of hairpins on a sequencing array, two-state fit; settings: sodium 0.088 M
Summary of the method: (§1)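 Cy3 signals were normalised both to pre-quench Cy3 and to control constructs. They came from library hairpins carrying annealed Cy3 and quencher oligos on a sequenced MiSeq flow cell, imaged in 50 mM Na-HEPES pH 8.0, 25 mM NaCl, in 2.5 °C steps up to 60 °C. Bootstrapped two-state fits gave melting temperature and folding enthalpy, and four replicates were combined by inverse variance. Fitted temperatures were then raised by 9.35 °C to match UV melts.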

[2] = melting temperature; fluorescence melt of hairpins on a sequencing array, two-state fit, raised by 9.35 °C to match UV melts; settings: sodium 0.088 M
Summary of the method: as §1

GGAAGCTCGAAAGAGTCC (((..(((....)))))) showed a folding enthalpy [1] of -11.6 kcal/mol and a Tm [2] of 26.2 °C.
GTTTGAGGAAACTTAAGC (.((.((....)).)).) showed a folding enthalpy [1] of -13.9 kcal/mol and a Tm [2] of 31.9 °C.
With GCAAGGCGAAAGCTTCGC ((.(.((....)).).)) the folding enthalpy [1] was -12.2 kcal/mol and the Tm [2] was 40.9 °C.
Work on GTATGCCGAAAGGCTTAC (((.(((....))).))) yielded a folding enthalpy [1] of -19 kcal/mol and a Tm [2] of 50.6 °C.
In the case of GGCATAGGAAACTACGCC (((.(((....))).))), the folding enthalpy [1] is reported as -28.2 kcal/mol and the Tm [2] is reported as 41.1 °C.
For GATCACGCGGTGATC ((((((...)))))), the folding enthalpy [1] was -40.2 kcal/mol and the Tm [2] was 59.2 °C.
Work on GGTAACCCGAAAGGGACC (((..(((....)))))) yielded a folding enthalpy [1] of -14.9 kcal/mol and a Tm [2] of 36.5 °C.
For GCAAGGGGAAACCCCTAC (.(.(((....))).).), the folding enthalpy [1] was -12 kcal/mol and the Tm [2] was 28.7 °C.
Work on GTTCGGCGAAAGCCAAAC (((.(((....))).))) yielded a folding enthalpy [1] of -15.5 kcal/mol and a Tm [2] of 46.5 °C.
For GGCCTCGGAAACGAGACC ((.((((....)))).)), the folding enthalpy [1] was -31.3 kcal/mol and the Tm [2] was 52.2 °C.
In the case of GTTAGTGGAAACACTGAC ((.((((....)))).)), the folding enthalpy [1] is reported as -24.2 kcal/mol and the Tm [2] is reported as 44.7 °C.
Sequence GGGATCGAAAGATACCC ((((((....))).))) has a folding enthalpy [1] of -21.2 kcal/mol and a Tm [2] of 51.6 °C.
In the case of GTCTGTGGAAACACAGGC (.(((((....))))).), the folding enthalpy [1] is reported as -32.4 kcal/mol and the Tm [2] is reported as 53.7 °C.
With CGACCGGAAACGGATTCG ((((((....)))..))) the folding enthalpy [1] was -16.2 kcal/mol and the Tm [2] was 33.6 °C.
In the case of GTGGACGAAAGTCAGCAC ((((((....)))..))), the folding enthalpy [1] is reported as -16.1 kcal/mol and the Tm [2] is reported as 40.3 °C.
Work on GATAACGAAAGTTGATC ((((((....))).))) yielded a folding enthalpy [1] of -11.2 kcal/mol and a Tm [2] of 27.6 °C.
GCCATCGAAAGATCGGC ((((((....))).))) showed a folding enthalpy [1] of -24.7 kcal/mol and a Tm [2] of 48.2 °C.
With GGTTGGGGAAACTCAACC (((((.(....).))))) the folding enthalpy [1] was -38.4 kcal/mol and the Tm [2] was 51.1 °C.
Work on GATCCATTGATGGATC ((((((....)))))) yielded a folding enthalpy [1] of -40.5 kcal/mol and a Tm [2] of 53.5 °C.
GCTTTGCGAAAGCAACGC ((.((((....)))).)) gave a folding enthalpy [1] of -20.8 kcal/mol and a Tm [2] of 55.9 °C.
For GATCAAATAATTGATC ((((((....)))))), the folding enthalpy [1] was -27.9 kcal/mol and the Tm [2] was 34.7 °C.
GATCAGTTCCCTGATC ((((((....)))))) gave a folding enthalpy [1] of -32 kcal/mol and a Tm [2] of 49.7 °C.
In the case of AGTATGAAAATACT (((((....))))), the folding enthalpy [1] is reported as -15.2 kcal/mol and the Tm [2] is reported as 32 °C.
For GCTGCATCGAAAGATAGC (((..(((....)))))), the folding enthalpy [1] was -17 kcal/mol and the Tm [2] was 35.6 °C.
With GCAAGTCGAAAGACCTGC (((.(((....))).))) the folding enthalpy [1] was -29.6 kcal/mol and the Tm [2] was 47.9 °C.
For GCGGCCACCCGC ((((....)))), the folding enthalpy [1] was -19.8 kcal/mol and the Tm [2] was 59.5 °C.
For GATCTACTAATAGATC ((((((....)))))), the folding enthalpy [1] was -27.3 kcal/mol and the Tm [2] was 38.9 °C.
Work on GTATTAGGAAACTAATGC (.(((((....))))).) yielded a folding enthalpy [1] of -28.2 kcal/mol and a Tm [2] of 34.2 °C.
GCGATATCTCGC ((((....)))) showed a folding enthalpy [1] of -20.5 kcal/mol and a Tm [2] of 48.5 °C.
With GTGTACGGAAACGTGCAC (((.(((....))).))) the folding enthalpy [1] was -28.3 kcal/mol and the Tm [2] was 55.3 °C.
In the case of GTGTCTGGAAACGGACAC (((((.(....).))))), the folding enthalpy [1] is reported as -41.3 kcal/mol and the Tm [2] is reported as 54 °C.
GGCGTCGAAAGACCGCC ((((((....))).))) showed a folding enthalpy [1] of -34.5 kcal/mol and a Tm [2] of 60.5 °C.
With GGCCGTCGAAAGACGCC (((.(((....)))))) the folding enthalpy [1] was -17.2 kcal/mol and the Tm [2] was 62.8 °C.
GAGGAAGGAAACTTCCCC (.(((((....))))).) showed a folding enthalpy [1] of -11 kcal/mol and a Tm [2] of 35.2 °C.
